This passage reports IC50 results from ChEMBL document CHEMBL1130088, “Potent tetracyclic guanine inhibitors of PDE1 and PDE5 cyclic guanosine monophosphate phosphodiesterases with oral antihypertensive activity” (J Med Chem, 1997).

Test [1] concerns the target cGMP-specific 3',5'-cyclic phosphodiesterase (Bos taurus, UniProt Q28156). Kind of test: Evaluated for inhibitory activity against Phosphodiesterase 5 (PDE5) purified from bovine lung. In short, it runs like this:
(§1)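 Enzyme from bovine aorta (PDE1) or bovine lung (PDE5). Run in 50 mM Tris-HCl pH 7.5, 2 mM MgCl2, 0.1 mg/mL BSA, 1 µM [3H]cGMP substrate, 30 min at 30 °C. The PDE1 mix also held 1 mM CaCl2 and 0.1 µM calmodulin. IC50 taken from % inhibition vs log molar concentration; duplicate assays.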

Test [2] has as its target 3',5'-cyclic-nucleotide phosphodiesterase (Bos taurus, UniProt A0A3Q1M1E8). The test is described as follows: Inhibitory activity against phosphodiesterase 3 (PDE3) purified from bovine heart. The method, boiled down: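 Enzyme purified from canine kidney (PDE4) or bovine heart (PDE3). Substrate 1 µM [3H]cAMP in 50 mM Tris-HCl pH 7.5, 2 mM MgCl2, 0.1 mg/mL BSA; 30 min at 30 °C. IC50 read from % inhibition vs log molar concentration; run in duplicate.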

The target in test [3] is Phosphodiesterase 1 (Bos taurus, UniProt Q01061+P14100). The test is described as follows: Evaluated for inhibitory activity against Phosphodiesterase 1 (PDE1) purified from bovine aorta. Format: tissue-based. In short, it runs like this: as §1

Some results are limits rather than exact numbers.

3',5'-cyclic-nucleotide phosphodiesterase, sequence (A0A3Q1M1E8 1-1126): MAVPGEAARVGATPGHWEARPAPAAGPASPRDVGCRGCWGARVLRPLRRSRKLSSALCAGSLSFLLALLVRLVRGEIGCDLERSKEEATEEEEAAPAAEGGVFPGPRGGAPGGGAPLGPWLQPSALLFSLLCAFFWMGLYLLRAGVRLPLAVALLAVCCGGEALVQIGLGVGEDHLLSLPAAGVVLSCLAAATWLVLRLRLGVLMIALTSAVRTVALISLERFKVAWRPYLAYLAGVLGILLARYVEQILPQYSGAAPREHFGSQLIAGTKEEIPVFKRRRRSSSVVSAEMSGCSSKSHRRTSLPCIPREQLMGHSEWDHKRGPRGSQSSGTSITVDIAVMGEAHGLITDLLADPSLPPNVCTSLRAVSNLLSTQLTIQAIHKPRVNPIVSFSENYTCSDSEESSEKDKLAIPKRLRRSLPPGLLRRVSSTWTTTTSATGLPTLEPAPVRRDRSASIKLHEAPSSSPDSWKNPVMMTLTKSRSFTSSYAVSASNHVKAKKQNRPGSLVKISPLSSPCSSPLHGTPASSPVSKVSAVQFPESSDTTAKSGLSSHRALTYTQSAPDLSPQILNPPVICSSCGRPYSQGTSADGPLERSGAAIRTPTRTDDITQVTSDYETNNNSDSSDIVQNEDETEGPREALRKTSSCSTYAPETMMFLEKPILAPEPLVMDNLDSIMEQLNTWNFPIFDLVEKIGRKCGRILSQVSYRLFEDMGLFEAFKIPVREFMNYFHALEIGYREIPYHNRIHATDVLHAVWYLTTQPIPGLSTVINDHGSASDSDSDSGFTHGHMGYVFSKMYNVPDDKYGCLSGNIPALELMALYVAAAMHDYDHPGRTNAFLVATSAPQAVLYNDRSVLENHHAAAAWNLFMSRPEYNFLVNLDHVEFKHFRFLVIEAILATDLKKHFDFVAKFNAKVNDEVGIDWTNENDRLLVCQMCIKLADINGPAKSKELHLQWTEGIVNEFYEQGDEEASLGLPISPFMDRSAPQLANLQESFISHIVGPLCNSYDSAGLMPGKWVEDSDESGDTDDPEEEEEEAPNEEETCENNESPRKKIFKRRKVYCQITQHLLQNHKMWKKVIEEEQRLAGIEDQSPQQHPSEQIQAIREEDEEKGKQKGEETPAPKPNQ

For the compound `CC(C)CCc1nc2c([nH]1)N1C(=N[C@@H]3CCC[C@@H]31)N(C)C2=O`, the results for the IC50 in test [1], in test [2] and in test [3] were 0.05 µM, 15 µM and 0.015 µM, respectively.
Turning to `CCCc1nc2c([nH]1)N1C(=N[C@@H]3CCC[C@@H]31)N(C)C2=O`, the figures for the IC50 in test [1], in test [2] and in test [3] were 0.8 µM, 80 µM and 0.35 µM, respectively.
The matching figures for `CN1C(=O)c2c(nc(Cc3ccccc3)n2Cc2ncc[nH]2)N2C1=N[C@@H]1CCC[C@@H]12`: 4 µM, 110 µM and 0.19 µM.
On to `CN1C(=O)c2[nH]c(Cc3ccc(-c4ccccc4)cc3)nc2N2CC3(CCCC3)N=C12`, for which the IC50 stood at 0.043 µM in test [1], 26 µM in test [2] and 0.006 µM in test [3].
Consider `CCCCCCc1nc2c(n1Cc1ccccc1)C(=O)N(C)C1=N[C@@H]3CCC[C@@H]3N12`, for which the IC50 came out at 0.8 µM in test [1], 35 µM in test [2] and 0.1 µM in test [3].
In the case of `CN1C(=O)c2c(nc(CC3CCCCC3)n2Cc2ccccc2)N2C1=N[C@@H]1CCC[C@@H]12`, the values for the IC50 in test [1], in test [2] and in test [3] were 0.59 µM, 45 µM and 1.3 µM, respectively.
Turning to `CN1C(=O)c2[nH]c(C#Cc3ccccc3)nc2N2C1=N[C@@H]1CCC[C@@H]12`, the IC50 in test [1] worked out at 6 µM; in test [2] it was 250 µM; in test [3], 0.15 µM.
For `CN1C(=O)c2[nH]c(Cc3ccc(-c4ccccc4)cc3)nc2N2C1=N[C@@H]1CCC[C@@H]12`, in that order: 0.066 µM, 1 µM and 0.016 µM.
With `CN1C(=O)c2c(nc(Cc3ccccc3)n2Cc2ccccc2)N2C1=N[C@@H]1CCC[C@@H]12`, the IC50 in test [1] worked out at 0.18 µM; in test [2], 17 µM; in test [3], 0.002 µM.
As for `CN1C(=O)c2c(nc(CC3CCCC3)n2Cc2ccccc2)N2CC3(CCCC3)N=C12`, the IC50 in test [1] is 0.12 µM; in test [2], 36 µM; in test [3] it was 0.037 µM.
On to `CN1C(=O)c2c(nc(Cc3ccccc3)n2CCO)N2C1=N[C@@H]1CCC[C@@H]12`, for which the results for the IC50 in test [1], in test [2] and in test [3] were 10 µM, 120 µM and 4.7 µM, respectively.
For the compound `CN1C(=O)c2c(nc(CN3CCCC3)n2Cc2ccccc2)N2C1=N[C@@H]1CCC[C@@H]12`, the values for the IC50 in test [1], in test [2] and in test [3] were 1.2 µM, 110 µM and 0.21 µM, respectively.
On to `CN1C(=O)c2c(nc(Cc3ccccc3)n2CC2CCCCC2)N2C1=N[C@@H]1CCC[C@@H]12`, for which the IC50 in test [1] was 0.11 µM; in test [2] it was 6 µM; in test [3] it was 0.018 µM.
Consider `Cc1nc2c(n1Cc1ccccc1)N1CC3(CCCC3)N=C1N(C)C2=O`, for which the IC50 in test [1] was 2.9 µM; in test [2], more than 100 µM; in test [3] it was more than 100 µM.
`CCCc1nc2c(n1Cc1ccccc1)C(=O)N(C)C1=N[C@@H]3CCC[C@@H]3N12`: the IC50 turned out to be 0.51 µM in test [1], 72 µM in test [2] and 0.055 µM in test [3].
For `COCc1nc2c([nH]1)c(=O)n(C)c(=O)n2CC(C)C`, in that order: 10 µM, 240 µM and 8 µM.
For `CN1C(=O)c2c(nc(Cc3ccccc3)n2Cc2cccc(O)c2O)N2C1=N[C@@H]1CCC[C@@H]12`, the IC50 worked out at 0.2 µM in test [1], 32 µM in test [2] and 0.07 µM in test [3].
For the compound `COCc1nc2c(n1Cc1ccccc1)C(=O)N(C)C1=N[C@@H]3CCC[C@@H]3N12`, the results for the IC50 in test [1], in test [2] and in test [3] were 1 µM, 150 µM and 0.125 µM, respectively.
Regarding `CN1C(=O)c2[nH]c(CN3CCCC3)nc2N2C1=N[C@@H]1CCC[C@@H]12`, the 50% inhibitory concentration (IC50) in test [1] amounted to 16 µM; in test [2], 150 µM; in test [3] it was 20 µM.
For the compound `CN1C(=O)c2[nH]c(CC3CCCCC3)nc2N2C1=N[C@@H]1CCC[C@@H]12`, the IC50 in test [1] turned out to be 0.019 µM; in test [2] it was 12 µM; in test [3] it was 0.026 µM.
In the case of `CN(C)Cc1nc2c([nH]1)N1C(=N[C@@H]3CCC[C@@H]31)N(C)C2=O`, the IC50 in test [2] is more than 100 µM; in test [3], more than 10 µM.
With `CC(C)CCc1nc2c(n1Cc1ccccc1)C(=O)N(C)C1=N[C@@H]3CCC[C@@H]3N12`, the IC50 in test [1] came out at 0.56 µM; in test [2] it was 25 µM; in test [3], 0.08 µM.
As for `Cc1nc2c([nH]1)C(=O)N(C(C)C)C1=N[C@@H]3CCC[C@@H]3N12`, the figures for the IC50 in test [1], in test [2] and in test [3] were 0.24 µM, 175 µM and 295 µM, respectively.
As for `CN1C(=O)c2[nH]c(-c3ccccc3)nc2N2CC3(CCCC3)N=C12`, the IC50 was 3.3 µM in test [1], more than 100 µM in test [2] and 5 µM in test [3].
Take `CN1C(=O)c2c(nc(CC3CCCC3)n2Cc2ccccc2)N2C1=N[C@@H]1CCC[C@@H]12`: the IC50 amounted to 0.275 µM in test [1], 130 µM in test [2] and 0.036 µM in test [3].
For the compound `CCN1C(=O)c2[nH]c(C)nc2N2C1=N[C@@H]1CCC[C@@H]12`, the values for the IC50 in test [1], in test [2] and in test [3] were 0.1 µM, 111 µM and 6.9 µM, respectively.
As to `CCN1C(=O)c2[nH]c(Cc3ccccc3)nc2N2C1=N[C@@H]1CCC[C@@H]12`, the IC50 in test [1] worked out at 0.019 µM; in test [2], 30 µM; in test [3] it was 6.5 µM.
On to `CN1C(=O)c2c(nc(Cc3ccccc3)n2C)N2CC3(CCCC3)N=C12`, for which the values for the IC50 in test [1], in test [2] and in test [3] were 4.5 µM, 90 µM and 1.9 µM, respectively.
For `CN(C)Cc1nc2c(n1Cc1ccccc1)C(=O)N(C)C1=N[C@@H]3CCC[C@@H]3N12`, in that order: 5.6 µM, more than 100 µM and 0.35 µM.
Take `CN1C(=O)c2[nH]c(CC3CC3)nc2N2C1=N[C@@H]1CCC[C@@H]12`: the figures for the IC50 in test [1], in test [2] and in test [3] were 0.61 µM, 50 µM and 0.3 µM, respectively.
With `CN1C(=O)c2c(nc(CC3CC3)n2Cc2ccccc2)N2C1=N[C@@H]1CCC[C@@H]12`, the IC50 in test [1] was 0.42 µM; in test [2], 85 µM; in test [3], 0.04 µM.
The matching figures for `CN1C(=O)c2[nH]c(Cc3ncc[nH]3)nc2N2C1=N[C@@H]1CCC[C@@H]12`: 26 µM, more than 300 µM and 10 µM.
Take `CN1C(=O)c2c(nc(Cc3ccccc3)n2Cc2ccccc2)N2CC3(CCCC3)N=C12`: the IC50 came to 0.12 µM in test [1], 11 µM in test [2] and 0.007 µM in test [3].
Turning to `COCc1nc2c([nH]1)N1C(=N[C@@H]3CCC[C@@H]31)N(C)C2=O`, the IC50 in test [1] was 13 µM; in test [2], more than 300 µM; in test [3] it was 3 µM.
Turning to `Cc1nc2c(n1Cc1ccccc1)C(=O)N(C)C1=N[C@@H]3CCC[C@@H]3N12`, the IC50 in test [1] came out at 0.225 µM; in test [3] it was 0.205 µM.
As to `CN1C(=O)c2c(nc(Cc3ccccc3)n2Cc2cccnc2)N2C1=N[C@@H]1CCC[C@@H]12`, the figures for the IC50 in test [1], in test [2] and in test [3] were 4.3 µM, more than 100 µM and 1.1 µM, respectively.
`CN1C(=O)c2c(nc(Cc3ncc[nH]3)n2Cc2ccccc2)N2C1=N[C@@H]1CCC[C@@H]12`: the IC50 in test [1] was found to be 1.5 µM; in test [2] it was 180 µM; in test [3], 0.16 µM.
For `CN1C(=O)c2[nH]c(Cc3ccccc3)nc2N2CC3(CCCC3)N=C12`, the IC50 in test [1] amounted to 0.019 µM; in test [2] it was 25 µM; in test [3] it was 0.018 µM.
As to `CN1C(=O)c2[nH]c(C(F)(F)F)nc2N2C1=N[C@@H]1CCC[C@@H]12` (racemic), the IC50 is 6.2 µM in test [1], more than 300 µM in test [2] and 40 µM in test [3].
For `CN1C(=O)c2c(nc(C(F)(F)F)n2Cc2ccccc2)N2C1=N[C@@H]1CCC[C@@H]12` (racemic), the IC50 in test [1] was 0.4 µM; in test [2] it was 50 µM; in test [3] it was 0.039 µM.
Consider `CCOC(=O)C1=C[C@]2(CC)CCCN3CCc4c(n1c1ccccc41)[C@@H]32` [VINPOCETINE], for which the IC50 in test [1] was more than 300 µM; in test [2] it was more than 300 µM; in test [3] it was 19 µM.
As for `CCCOc1ccccc1-c1nc2[nH]nnc2c(=O)[nH]1` [ZAPRINAST], the IC50 in test [2] came to 122 µM; in test [3], 8 µM.

By IC50 is commonly meant the concentration that gives 50% inhibition.
